Assay results from ChEMBL document CHEMBL1148054, “Chemical and bioactive constituents from Zanthoxylum simulans” (J Nat Prod, 1994).

What was measured:
HL-60 [1] = assay: Induction of terminal cell differentiation in human HL60 cells assessed as inhibition of [3H]thymidine incorporation at 15.4 uM after 4 days; assay type: functional; set-up: scale not given: the % may be the effect or the level left
Method in brief: (§1)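 HL-60 cells were kept in RPMI 1640 with 5% heat-inactivated calf serum and penicillin/streptomycin at 37° under 5% CO2. Log-phase cells were diluted to 1.2×10^5 cells/ml and preincubated 18 h. Samples were added in DMSO (final 0.1%; vehicle controls matched) for 4 days. Aliquots then got 0.5 μCi/ml [3H]thymidine for 16 h more, were harvested and scintillation-counted. % incorporation per 10^6 cells = sample DPM / DMSO-control DPM.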

HL-60 [2] = assay: Induction of terminal cell differentiation in human HL60 cells at 7.7 uM after 4 days by NBT reduction assay; assay type: functional
Method in brief: (§2)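 Log-phase HL-60 cells (RPMI 1640, 5% heat-inactivated calf serum, 37°, 5% CO2) were diluted to 1.2×10^5 cells/ml, preincubated 18 h, then treated 4 days with samples in DMSO (final 0.1%; DMSO controls). 10^6 cells were mixed 1:1 with fresh PBS holding 2 mg/ml NBT and 5 μg/ml TPA, 1 h at 37°. Formazan-positive cells were counted microscopically as % NBT-positive.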

HL-60 [3] = assay: Induction of terminal cell differentiation in human HL60 cells assessed as naphthol AS-D chloroacetate esterase activity at 7.7 uM after 4 days; assay type: functional
Method in brief: (§3)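 HL-60 cells were grown in RPMI 1640 with 5% heat-inactivated calf serum at 37°, 5% CO2. They were diluted to 1.2×10^5 cells/ml, preincubated 18 h, then exposed 4 days to DMSO-dissolved samples (final DMSO 0.1%, matched vehicle controls). Specific esterase (naphthol AS-D chloroacetate) was scored cytochemically with a commercial kit as the percentage of differentiated cells.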

HL-60 [4] = assay: Induction of terminal cell differentiation in human HL60 cells assessed as cell viability at 61.5 uM by trypan blue exclusion method; assay type: functional; conditions: read-out: Activity
Method in brief: (§4)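 HL-60 cells preincubated 18 h at 1.2×10^5 cells/ml, then exposed 4 days to samples in DMSO (final 0.1%). Viability by trypan blue exclusion: viable/(viable+dead)×100. Cell counts also taken after 4 days.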

HL-60 [5] = assay: Induction of terminal cell differentiation in human HL60 cells assessed as inhibition of [3H]thymidine incorporation at 3.8 uM after 4 days; assay type: functional; set-up: scale not given: the % may be the effect or the level left; method in brief: as §1
HL-60 [6] = assay: Induction of terminal cell differentiation in human HL60 cells assessed as inhibition of [3H]thymidine incorporation at 61.5 uM after 4 days; assay type: functional; set-up: scale not given: the % may be the effect or the level left; method in brief: as §1
HL-60 [7] = assay: Induction of terminal cell differentiation in human HL60 cells assessed as naphthol AS-D chloroacetate esterase activity at 15.4 uM after 4 days; assay type: functional; method in brief: as §3
ZR-75-1 = assay: Cytotoxicity against human ZR-75-1 cells; assay type: functional; conditions: ZR-75-1, read-out: ED50
Method in brief: (§5)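 Cultured human cancer lines and murine P-388 cells. Complete dose-response data from at least five concentrations of test substance, each tested in duplicate.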

HL-60 [8] = assay: Induction of terminal cell differentiation in human HL60 cells assessed as naphthol AS-D chloroacetate esterase activity at 61.5 uM after 4 days; assay type: functional; method in brief: as §3
HL-60 [9] = assay: Induction of terminal cell differentiation in human HL60 cells assessed as cell viability at 30.7 uM by trypan blue exclusion method; assay type: functional; conditions: read-out: Activity; method in brief: as §4
HL-60 [10] = assay: Induction of terminal cell differentiation in human HL60 cells assessed as inhibition of [3H]thymidine incorporation at 30.7 uM after 4 days; assay type: functional; set-up: scale not given: the % may be the effect or the level left; method in brief: as §1
[11] = Antiplatelet activity against rabbit platelet assessed as inhibition of arachidonic acid-induced platelet aggregation at 100 ug/ml; assay type: functional; conditions: Oryctolagus cuniculus
SK-MEL = assay: Cytotoxicity against human SK-MEL cells; assay type: functional; conditions: read-out: ED50 (the source's name); method in brief: as §5
Col2 = assay: Cytotoxicity against human Col2 cells; assay type: functional; conditions: read-out: ED50 (the source's name); method in brief: as §5
HL-60 [12] = assay: Induction of cell differentiation in human HL60 cells assessed as alpha naphthyl esterase activity at 3.8 uM after 4 days; assay type: functional
Method in brief: (§6)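 HL-60 cells in RPMI 1640 with 5% heat-inactivated calf serum at 37° under 5% CO2. Log-phase cells diluted to 1.2×10^5 cells/ml and preincubated 18 h, then samples added in DMSO (final 0.1%, DMSO controls). Cells scored after 4 days.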

HL-60 [13] = assay: Induction of cell differentiation in human HL60 cells assessed as alpha naphthyl esterase activity at 15.4 uM after 4 days; assay type: functional; method in brief: as §6
P388 = assay: Cytotoxicity against mouse P388 cells; assay type: functional; conditions: read-out: ED50 (the source's name); method in brief: as §5
HL-60 [14] = assay: Induction of cell differentiation in human HL60 cells assessed as alpha naphthyl esterase activity at 7.7 uM after 4 days; assay type: functional; method in brief: as §6
HL-60 [15] = assay: Induction of terminal cell differentiation in human HL60 cells assessed as naphthol AS-D chloroacetate esterase activity at 3.8 uM after 4 days; assay type: functional; method in brief: as §3
Lu1 = assay: Cytotoxicity against human Lu1 cells; assay type: functional; conditions: read-out: ED50 (the source's name); method in brief: as §5
[16] = Cytotoxicity against human U373 cells; assay type: functional, U-373MG ATCC; conditions: U373 MG, read-out: ED50; method in brief: as §5
HT-1080 = assay: Cytotoxicity against human HT1080 cells; assay type: functional; conditions: read-out: ED50 (the source's name); method in brief: as §5
HL-60 [17] = assay: Induction of cell differentiation in human HL60 cells assessed as alpha naphthyl esterase activity at 30.7 uM after 4 days; assay type: functional; method in brief: as §6
HL-60 [18] = assay: Induction of terminal cell differentiation in human HL60 cells assessed as cell viability at 3.8 uM by trypan blue exclusion method; assay type: functional; conditions: read-out: Activity; method in brief: as §4
HL-60 [19] = assay: Induction of terminal cell differentiation in human HL60 cells assessed as naphthol AS-D chloroacetate esterase activity at 30.7 uM after 4 days; assay type: functional; method in brief: as §3
HL-60 [20] = assay: Induction of terminal cell differentiation in human HL60 cells at 15.4 uM after 4 days by NBT reduction assay; assay type: functional; method in brief: as §2
A-431 = assay: Cytotoxicity against human A431 cells; assay type: functional; conditions: read-out: ED50 (the source's name); method in brief: as §5
KB = assay: Cytotoxicity against human KB cells; assay type: functional; conditions: read-out: ED50 (the source's name); method in brief: as §5
HL-60 [21] = assay: Induction of terminal cell differentiation in human HL60 cells assessed as cell viability at 7.7 uM by trypan blue exclusion method; assay type: functional; conditions: read-out: Activity; method in brief: as §4
HL-60 [22] = assay: Induction of terminal cell differentiation in human HL60 cells assessed as cell viability at 15.4 uM by trypan blue exclusion method; assay type: functional; conditions: read-out: Activity; method in brief: as §4
[23] = Cytotoxicity against human multidrug-resistant KBV1 cells in presence of vinblastine; assay type: functional; conditions: KB-V1, read-out: ED50 (the source's name); method in brief: as §5
[24] = Antiplatelet activity against rabbit platelet assessed as inhibition of platelet activating factor-induced platelet aggregation at 100 ug/ml; assay type: functional; conditions: Oryctolagus cuniculus
HL-60 [25] = assay: Induction of terminal cell differentiation in human HL60 cells at 30.7 uM after 4 days by NBT reduction assay; assay type: functional; method in brief: as §2
[26] = Cytotoxicity against human multidrug-resistant KBV1 cells in absence of vinblastine; assay type: functional; conditions: KB-V1, read-out: ED50 (the source's name); method in brief: as §5
LNCaP = assay: Cytotoxicity against human LNCAP cells; assay type: functional; conditions: read-out: ED50; method in brief: as §5
HL-60 [27] = assay: Induction of terminal cell differentiation in human HL60 cells at 3.8 uM after 4 days by NBT reduction assay; assay type: functional; method in brief: as §2
[28] = Cytotoxicity against human BC1 cells; assay type: functional; conditions: read-out: ED50 (the source's name); method in brief: as §5
[29] = Antiplatelet activity against rabbit platelet assessed as inhibition of collagen-induced platelet aggregation at 100 ug/ml; assay type: functional; conditions: Oryctolagus cuniculus
HL-60 [30] = assay: Induction of terminal cell differentiation in human HL60 cells at 61.5 uM after 4 days by NBT reduction assay; assay type: functional; method in brief: as §2
HL-60 [31] = assay: Induction of cell differentiation in human HL60 cells assessed as alpha naphthyl esterase activity at 61.5 uM after 4 days; assay type: functional; method in brief: as §6
HL-60 [32] = assay: Induction of terminal cell differentiation in human HL60 cells assessed as inhibition of [3H]thymidine incorporation at 7.7 uM after 4 days; assay type: functional; set-up: scale not given: the % may be the effect or the level left; method in brief: as §1

CC(C)C(=O)CCC1(C)C=Cc2c(c3ccccc3n(C)c2=O)O1 (stereo unspecified)
Activity (HL-60 [1]): 0%
Activity (HL-60 [2]): 4.5%
Activity (HL-60 [3]): 6.5%
viability at 61.5 µM (HL-60 [4]): 85%
Activity (HL-60 [5]): 0%
Activity (HL-60 [6]): 31.6%
Activity (HL-60 [7]): 8%
EC50 (ZR-75-1): 11.1 µM
Activity (HL-60 [8]): 5%
viability at 30.7 µM (HL-60 [9]): 96%
Activity (HL-60 [10]): 0%
inhibition at 100 µg/mL [11]: 100%
EC50 (SK-MEL): 36.6 µM
EC50 (Col2): > 60 µM
Activity (HL-60 [12]): 5%
Activity (HL-60 [13]): 5.5%
EC50 (P388): 9.8 µM
Activity (HL-60 [14]): 5%
Activity (HL-60 [15]): 5.5%
EC50 (Lu1): > 60 µM
EC50 [16]: > 60 µM
EC50 (HT-1080): > 60 µM
Activity (HL-60 [17]): 12.22%
viability at 3.8 µM (HL-60 [18]): 97%
Activity (HL-60 [19]): 9.4%
Activity (HL-60 [20]): 8%
EC50 (A-431): > 60 µM
EC50 (KB): 46.4 µM
viability at 7.7 µM (HL-60 [21]): 98%
viability at 15.4 µM (HL-60 [22]): 98%
EC50 [23]: 4 µM
inhibition at 100 µg/mL [24]: 100%
Activity (HL-60 [25]): 9.9%
EC50 [26]: 24.3 µM
EC50 (LNCaP): > 60 µM
Activity (HL-60 [27]): 5.5%
EC50 [28]: > 60 µM
inhibition at 100 µg/mL [29]: 83.9%
Activity (HL-60 [30]): 53.1%
Activity (HL-60 [31]): 48.9%
Activity (HL-60 [32]): 0%
